A selection: hits, their analogues and other compounds. The true share with any hit is near 1.6%.
Arrestin-AP2 inh: blocks beta-arrestin peptide binding to AP2 adaptin; FITC-arrestin peptide / GST-AP2 beads, flow cytometry; AP2 beta2 appendage carries R879A mutation; inhibition, % at 10 µM; 340,000 tested, 0.31% active; AID 504490;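 active means inhibition above a set limit, near 3 SD of compounds lacking own fluorescence, cut at about 54% in these data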;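 further: plate controls were DMSO wells for no effect and 5 µM unlabelled arrestin peptide for full effect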
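system = GST-tagged AP2 beta2-adaptin appendage (R879A) on 4 µm glutathione beads | reagent = FITC-labelled arrestin peptide probe, 50 nM final | schedule = compound with beads 12 min RT, then probe 1 h RT | signal = HyperCyt-sampled flow cytometry, FL1 channel, ex 488/em 535 nm | read-out = percent response from loss of bead-bound FITC fluorescence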
T cell HTS: T cell immune modulation candidate | AID 2052 | 2C CD8+ T cell-vesicle binding, flow cytometry; stronger effect = lower value | response (vesicle binding), % at 7 µM | 330,000 tested, 0.068% active;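 active means response, share of CD8 T cells binding vesicles, and their 90th percentile fluorescence all below set limits, cut at about 80% in these data, passing the limit was not always enough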;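 further: values below 100% mean blocked vesicle binding to the CD8+ T cells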
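Material: murine 2C transgenic CD8+ T lymphocytes / Also added: QL9-peptide-loaded Drosophila micro-vesicles bearing Ld, ICAM-1 and B7-1 / Schedule: binding step 1.5 h, 37 °C, antibody labelling 20 min, ice / Signal: flow cytometry, PE anti-B7-1 (FL2) versus Alexa647 anti-CD8 (FL8), PFA-fixed / Evaluation: percent CD8+ FL2 mean versus row control / Benchmarks: naked versus QL9-loaded vesicles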
HDAC3 inh: human HDAC3 inhibition; O15379; recombinant HDAC3, fluorogenic peptide/trypsin coupled, fluorescence; inhibition, % at 8.3 µM; 320,000 tested, 0.15% active; AID 2718; in the data active means inhibition above about 26%, passing the limit was not always enough; inconclusive means no clear call, values can overlap the other calls
Target sequence (O15379 whole entry, looked up): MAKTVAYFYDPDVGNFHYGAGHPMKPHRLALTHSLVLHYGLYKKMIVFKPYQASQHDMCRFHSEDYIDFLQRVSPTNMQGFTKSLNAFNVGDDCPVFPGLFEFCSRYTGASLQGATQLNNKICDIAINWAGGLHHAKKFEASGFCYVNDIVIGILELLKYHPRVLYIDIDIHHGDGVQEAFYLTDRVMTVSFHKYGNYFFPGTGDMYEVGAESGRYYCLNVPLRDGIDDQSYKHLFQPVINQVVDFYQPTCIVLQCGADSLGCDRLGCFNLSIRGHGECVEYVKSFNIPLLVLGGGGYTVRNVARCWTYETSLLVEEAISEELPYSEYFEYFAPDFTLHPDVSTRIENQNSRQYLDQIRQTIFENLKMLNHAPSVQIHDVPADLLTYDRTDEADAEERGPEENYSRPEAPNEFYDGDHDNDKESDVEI
Pemphigus Ab inh: inhibitors of pemphigus antibody binding to human desmoglein-3. P32926. DSG3-coupled beads, scFv-anti-DSG3-GFP binding, flow cytometry; stronger effect = lower value. binding (percent of control), % at 10 µM. 310,000 tested, 0.48% active. AID 588358;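 active means binding more than 3 SD below its plate's average and above zero; inconclusive means below that plate limit but binding exactly zero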;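 further: hits lower antibody fragment binding to DSG3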
LANA-H2A inh: blocks KSHV LANA binding to histone H2A/H2B; Q9QR71; cell-free LANA-H2A/H2B peptide, fluorescence polarization; inhibition, % (test concentration not listed); 320,000 tested, 0.6% active; in the data active means inhibition mostly above about 10%, no sharp cut-off; inactive means mostly below about 6.7%
JMJD2C inh: blocks human GASC-1 demethylase activity | AID 2099 | GST-JMJD2C(1-420) H3K9me3 demethylation, DELFIA europium | inhibition, % at 2.35 µM | 330,000 tested, 0.069% active;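 active means more than half of a compound's replicate wells show inhibition beyond 50%, single wells judged on their own value; inconclusive means some, but no more than half, of replicates pass 50% inhibition; inactive means no replicate passes 50% inhibition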;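 further: signal counts dimethyl H3K9 product captured on neutravidin plate; 0% = median of DMSO wells and 100% = 0.3 times that DMSO median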
Active calls of the source: *; i = inactive; ? = inconclusive; / = no result given; + = active, no number; ! = not active in a repeat.

SMILES | Arrestin-AP2 inh | T cell HTS | HDAC3 inh | Pemphigus Ab inh | LANA-H2A inh | JMJD2C inh
COc1ccc2cc(CCC(C)=O)ccc2c1 | 4 | 139 | 10 | 102 | 13* | ?
CCCNC(=O)CCn1nc(-c2ccc(Cl)cc2)c2ccccc2c1=O | -7 | 321 | -1 | 80* | -17 | -4
O=C(Cc1ccc(F)cc1)Nc1cccc(-c2cn3c(n2)SCC3)c1 | -20 | 142 | -5 | 91 | + | 12
COC(CN(C)C(=O)c1ccc(CS(=O)(=O)c2ccccc2C)o1)OC | -3 | 247 | -9 | 93 | 14* | 7
Cc1ccc(NC(=O)CN(C)C(=O)CSc2ccccc2F)cc1 | 19 | 330 | -1 | 118 | 4 | -1
CC(OC(=O)C1COc2ccccc2O1)C(=O)c1ccccc1 (stereo not drawn) | / | / | / | 106 | / | /
Fc1cccc(CSc2ncnc3c2oc2ccccc23)c1 | 0 | 208 | -7 | 107 | 1 | 20
CCOc1ccc(NC(=O)Cn2c(=O)n(CCCC(=O)NC3CCN(Cc4ccccc4)CC3)c(=O)c3ccccc32)cc1 | -4 | 446 | 0 | 100 | 2 | 13
C[C@H](CO)N1C[C@H](C)[C@H](CN(C)S(C)(=O)=O)Oc2c(cccc2N(C)C)C1=O | 25 | 826 | -6 | 107 | -3 | 9
Cc1c(C(=O)Nc2cccc([N+](=O)[O-])c2)csc1-c1ccccc1 | 31 | 439 | 7 | 101 | -2 | 17
CC(C)(C)c1cc[n+](CC(=O)Nc2cc(C(F)(F)F)ccc2N2CCOCC2)cc1 | -10 | 318 | 1 | 107 | 18 | -8
Cc1nc2sc3c(c2c(=O)n1NC(=O)CCBr)CCCC3 | 62* | 227 | -5 | 95 | 1 | 20
O=C(NCc1cccnc1)c1ccc(-c2cc(Cl)ccc2Cl)o1 | 7 | 249 | -1 | 106 | 13 | -1
Oc1c(Br)cc(Br)cc1CNn1cnnc1 | -18 | 153 | 0 | 98 | 8 | -4
Cc1cc2cc(CNC(=O)CCC(=O)O)ccc2n1C | 9 | 476 | 3 | 99 | 0 | 3
Cc1ccccc1CC1(CO)CCCN(C(=O)CCCN2CCCCC2=O)C1 (stereo not drawn) | -24 | 102 | 3 | 119 | 83* | 3
CCc1noc(C)c1C(=O)N1CCCC(C(=O)c2ccc(OC)c(F)c2)C1 (stereo not drawn) | 35 | 258 | -10 | 95 | 14* | 1
CC(=O)Oc1ccc(C2=Cc3ccc(OC(C)=O)cc3OC2C)cc1 (stereo not drawn) | -4 | / | / | 96 | / | /
CCCOc1cccc(C(=O)Nc2ccc(Br)cc2F)c1 | -2 | 516 | 1 | 62* | -2 | 0
CC(C)N(C)CCOC(=O)/C=C/c1ccccc1 | -2 | 406 | 9 | 99 | + | 12
Cc1ccc(C(=O)CCC(=O)N2CCC(C(N)=O)CC2)s1 | -1 | 732 | -1 | / | -5 | 2
O=C(CCNC(=O)C1CCN(S(=O)(=O)c2ccc(F)cc2)CC1)NCc1ccccn1 | / | / | / | 109 | / | /
Cc1ccc(N2C(=O)C3C4C=CC(CNC(=S)N5CCN(c6cccc(C)c6)C(C)C5)(O4)C3C2=O)cc1 (stereo not drawn) | -4 | 427 | / | 83* | 0 | 2
CCCNC(=O)c1oc2ccc3c(c2c1C)C(O)CC(C)(C)O3 (stereo not drawn) | 28 | 172 | -45 | 103 | -3 | 3
C/C(N)=C(/C#N)C(=O)CSc1nnc(-c2ccc(OC(F)F)cc2)o1 | 0 | i | 5 | 80*! | -3 | -6
SMILES | Arrestin-AP2 inh | T cell HTS | HDAC3 inh | Pemphigus Ab inh | LANA-H2A inh | JMJD2C inh
O=C(CCn1cccn1)Nc1ccc2c(c1)OCO2 | -7 | 368 | -4 | 115 | 15* | 5
COc1cccc(/C=N/NC(=S)NCCc2ccccc2)c1OC | -2 | 180 | 8 | 70* | 1 | -3
O=C1CN(C(=O)CCCc2c[nH]c3ccccc23)c2ccccc2N1 | 24 | i | ? | 100 | -3 | 54*
c1ccc2c(c1)OCC(c1nnc3n1-c1ccccc1SC3)O2 (stereo not drawn) | 0 | 172 | 2 | 108 | 17* | -4
CC(=O)c1ccc(NC(=O)CN2C(=O)/C(=C/C=C/c3ccccc3)SC2=S)cc1 | -1 | 290 | 1 | 80* | 2 | -27
Cc1ccc(CNC(=O)Nc2ccccc2)n1C | -15 | 324 | -2 | 113 | 9 | 1
CCOc1ccc(CN2CCN(CCCc3ccccc3)CC2CCO)cc1 (stereo not drawn) | 5 | 197 | -4 | 115 | 5 | 0
CCN(c1ccccc1)S(=O)(=O)c1ccc(Cl)c(NC(=O)CSc2nc(N)cc(=O)[nH]2)c1 | / | / | / | 96 | / | /
O=C(NC1CSC/C1=N\O)c1ccccc1 (stereo not drawn) | 14 | 400 | -8 | 82* | 3 | -1
COc1cccc(-c2ccnc3[nH]n(-c4ccccc4)c(=O)c23)c1 | -22 | 200 | 2 | 91 | 1 | 1
CCSc1nnc([C@H](Cc2ccccc2)NC(=O)OC(C)(C)C)o1 | -9 | 492 | 7 | 94 | 2 | 0
Nc1ccccc1C(=O)NC(=O)Nc1ccc(Oc2ncc(Br)cn2)c(Cl)c1 | -9 | / | / | 87 | / | /
CN(NC1OC(=O)c2ccccc21)c1ccc(Cl)cc1[N+](=O)[O-] (stereo not drawn) | 6 | i | 12 | / | -1 | -11
CCN(CC(=O)Nc1ccc(OC)cc1)C(=O)Cc1coc2cc(C)c(C)cc12 | 16 | 248 | 1 | 103 | 56* | -1
Cc1cccc(NC(=O)CN2C(=O)N/C(=C\c3ccc(-c4cccc(C(=O)O)c4)o3)C2=O)c1 | 6 | 179 | -12 | 97 | 113* | 0
N#Cc1cc(Sc2ccccn2)c(Sc2ccccn2)cc1C#N | -8 | 159 | 8 | 73* | 0 | 7
O=C(N/N=C/c1cccc(OC(=O)c2ccccc2Cl)c1)c1cccnc1 | 13 | 0.0* | 0 | / | -2 | 9
CC(=O)N1N=C(c2cccc(NS(C)(=O)=O)c2)CC1c1cccs1 (stereo not drawn) | -17 | 194 | -6 | 95 | 1 | 1
CCOc1ccc(OCCNC2CCCC2)cc1 | 8 | i | -1 | 95 | 5 | -1
CC(C)N(Cc1nc(-c2ccc(Cl)cc2)no1)Cc1nccn1C | -4 | 514 | 2 | 98 | 1 | -36
O=C(COC(=O)Cc1ccccc1F)NC(=O)NC1CCCC1 | 3 | 298 | -10 | 100 | 2 | 7

Bioassay records deposited in PubChem by several laboratories.
